Laboratory results from ChEMBL document CHEMBL1156310, “Stepwise synthesis of oligonucleotide-peptide conjugates containing guanidinium and lipophilic groups in their 3'-termini” (Bioorg Med Chem Lett, 2010).

Tests used:
[1] = tested on: SH-SY5Y; experiment: Antisense activity in human SH-SY5Y cells assessed as inhibition of luciferase gene expression at 60 nM after 22 hrs by luminometry in the presence of lipofectamine 2000; type: functional
Procedure, shortened: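 SH-SY5Y cells cotransfected via Lipofectamine 2000 with Renilla (target) and firefly (internal control) luciferase plasmids plus phosphorothioate ASO derivatives at 60 nM, targeting Renilla mRNA site 21-38; scrambled sequences as controls. Read-out: Renilla luciferase inhibition normalized to firefly.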

[2] = tested on: SH-SY5Y; experiment: Cellular uptake in human SH-SY5Y cells at 300 nM after 22 hrs by dual leucifearse reporter assay; type: ADME, cell-based; details: 0.3 µM
Procedure, shortened: (§1)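 Dual-luciferase plasmids (Renilla target, firefly internal control) transfected into SH-SY5Y; after 3 h, medium replaced with fresh medium containing ASO-peptide conjugates (150, 200, 300 nM) without Lipofectamine 2000. Luciferase activities measured 22 h after transfection; knockdown expressed as inhibition of Renilla expression. Phosphorothioate ASO targets Renilla mRNA 21-38 site.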

[3] = tested on: SH-SY5Y; experiment: Antisense activity in human SH-SY5Y cells assessed as inhibition of luciferase gene expression at 300 nM after 22 hrs by luminometry; type: functional; set-up: scale not given: the % may be the effect or the level left; procedure, shortened: as §1

Drug uptake [2]	Structure (SMILES)	inhibition at 0.06 µM [1]	Activity [3]
11%	Cc1cn([C@H]2C[C@H](OP(O)(=S)OC[C@H]3O[C@@H](n4cc(C)c(=O)[nH]c4=O)C[C@@H]3OP(O)(=S)OC[C@H]3O[C@@H](n4cnc5c(=O)[nH]c(N)nc54)[C@H](O)[C@@H]3OP(O)(=S)OC[C@H]3O[C@@H](n4cc(C)c(=O)[nH]c4=O)C[C@@H]3OP(O)(=S)OC[C@H]3O[C@@H](n4cc(C)c(=O)[nH]c4=O)C[C@@H]3OP(O)(=S)OC[C@H]3O[C@@H](n4cc(C)c(=O)[nH]c4=O)C[C@@H]3OP(O)(=S)OC[C@H]3O[C@@H](n4ccc(N)nc4=O)[C@H](O)[C@@H]3OP(O)(=S)OC[C@H]3O[C@@H](n4ccc(N)nc4=O)[C@H](O)[C@@H]3OP(O)(=S)OC[C@H]3O[C@@H](n4cc(C)c(=O)[nH]c4=O)C[C@@H]3OP(O)(=S)OC[C@H]3O[C@@H](n4cc(C)c(=O)[nH]c4=O)C[C@@H]3OP(O)(=S)OC[C@H]3O[C@@H](n4cc(C)c(=O)[nH]c4=O)C[C@@H]3OP(O)(=S)OC[C@H]3O[C@@H](n4cnc5c(=O)[nH]c(N)nc54)[C@H](O)[C@@H]3OP(O)(=S)OC[C@H]3O[C@@H](n4ccc(N)nc4=O)[C@H](O)[C@@H]3O)[C@@H](COP(O)(=S)O[C@H]3[C@@H](O)[C@H](n4ccc(N)nc4=O)O[C@@H]3COP(O)(=S)O[C@H]3C[C@H](n4cc(C)c(=O)[nH]c4=O)O[C@@H]3COP(O)(=S)O[C@H]3[C@@H](O)[C@H](n4cnc5c(=O)[nH]c(N)nc54)O[C@@H]3COP(O)(=S)O[C@H]3[C@@H](O)[C@H](n4cnc5c(=O)[nH]c(N)nc54)O[C@@H]3COP(O)(=S)O[C@H]3[C@@H](O)[C@H](n4cnc5c(N)ncnc54)O[C@@H]3COP(O)(=S)OCCCC(=O)N[C@H](CCCCN)C(=O)N[C@@H](CCCCN)C(=O)NCCCCCCO)O2)c(=O)[nH]c1=O (stereo partly specified)	61%	
18%	Cc1cn([C@H]2C[C@H](OP(O)(=S)OC[C@H]3O[C@@H](n4cc(C)c(=O)[nH]c4=O)C[C@@H]3OP(O)(=S)OC[C@H]3O[C@@H](n4cnc5c(=O)[nH]c(N)nc54)[C@H](O)[C@@H]3OP(O)(=S)OC[C@H]3O[C@@H](n4cc(C)c(=O)[nH]c4=O)C[C@@H]3OP(O)(=S)OC[C@H]3O[C@@H](n4cc(C)c(=O)[nH]c4=O)C[C@@H]3OP(O)(=S)OC[C@H]3O[C@@H](n4cc(C)c(=O)[nH]c4=O)C[C@@H]3OP(O)(=S)OC[C@H]3O[C@@H](n4ccc(N)nc4=O)[C@H](O)[C@@H]3OP(O)(=S)OC[C@H]3O[C@@H](n4ccc(N)nc4=O)[C@H](O)[C@@H]3OP(O)(=S)OC[C@H]3O[C@@H](n4cc(C)c(=O)[nH]c4=O)C[C@@H]3OP(O)(=S)OC[C@H]3O[C@@H](n4cc(C)c(=O)[nH]c4=O)C[C@@H]3OP(O)(=S)OC[C@H]3O[C@@H](n4cc(C)c(=O)[nH]c4=O)C[C@@H]3OP(O)(=S)OC[C@H]3O[C@@H](n4cnc5c(=O)[nH]c(N)nc54)[C@H](O)[C@@H]3OP(O)(=S)OC[C@H]3O[C@@H](n4ccc(N)nc4=O)[C@H](O)[C@@H]3O)[C@@H](COP(O)(=S)O[C@H]3[C@@H](O)[C@H](n4ccc(N)nc4=O)O[C@@H]3COP(O)(=S)O[C@H]3C[C@H](n4cc(C)c(=O)[nH]c4=O)O[C@@H]3COP(O)(=S)O[C@H]3[C@@H](O)[C@H](n4cnc5c(=O)[nH]c(N)nc54)O[C@@H]3COP(O)(=S)O[C@H]3[C@@H](O)[C@H](n4cnc5c(=O)[nH]c(N)nc54)O[C@@H]3COP(O)(=S)O[C@H]3[C@@H](O)[C@H](n4cnc5c(N)ncnc54)O[C@@H]3COP(O)(=S)OCCCC(=O)N[C@H](CCCCNC(=N)N)C(=O)N[C@@H](CCCCNC(=N)N)C(=O)NCCCCCCO)O2)c(=O)[nH]c1=O (stereo partly specified)	64%	
21%	Cc1cn([C@H]2C[C@H](OP(O)(=S)OC[C@H]3O[C@@H](n4cc(C)c(=O)[nH]c4=O)C[C@@H]3OP(O)(=S)OC[C@H]3O[C@@H](n4cnc5c(=O)[nH]c(N)nc54)[C@H](O)[C@@H]3OP(O)(=S)OC[C@H]3O[C@@H](n4cc(C)c(=O)[nH]c4=O)C[C@@H]3OP(O)(=S)OC[C@H]3O[C@@H](n4cc(C)c(=O)[nH]c4=O)C[C@@H]3OP(O)(=S)OC[C@H]3O[C@@H](n4cc(C)c(=O)[nH]c4=O)C[C@@H]3OP(O)(=S)OC[C@H]3O[C@@H](n4ccc(N)nc4=O)[C@H](O)[C@@H]3OP(O)(=S)OC[C@H]3O[C@@H](n4ccc(N)nc4=O)[C@H](O)[C@@H]3OP(O)(=S)OC[C@H]3O[C@@H](n4cc(C)c(=O)[nH]c4=O)C[C@@H]3OP(O)(=S)OC[C@H]3O[C@@H](n4cc(C)c(=O)[nH]c4=O)C[C@@H]3OP(O)(=S)OC[C@H]3O[C@@H](n4cc(C)c(=O)[nH]c4=O)C[C@@H]3OP(O)(=S)OC[C@H]3O[C@@H](n4cnc5c(=O)[nH]c(N)nc54)[C@H](O)[C@@H]3OP(O)(=S)OC[C@H]3O[C@@H](n4ccc(N)nc4=O)[C@H](O)[C@@H]3O)[C@@H](COP(O)(=S)O[C@H]3[C@@H](O)[C@H](n4ccc(N)nc4=O)O[C@@H]3COP(O)(=S)O[C@H]3C[C@H](n4cc(C)c(=O)[nH]c4=O)O[C@@H]3COP(O)(=S)O[C@H]3[C@@H](O)[C@H](n4cnc5c(=O)[nH]c(N)nc54)O[C@@H]3COP(O)(=S)O[C@H]3[C@@H](O)[C@H](n4cnc5c(=O)[nH]c(N)nc54)O[C@@H]3COP(O)(=S)O[C@H]3[C@@H](O)[C@H](n4cnc5c(N)ncnc54)O[C@@H]3COP(O)(=S)OCCCC(=O)N[C@H](CCCCNC(=N)N)C(=O)N[C@@H](CCCCNC(=N)N)C(=O)N[C@H](CCCCNC(=N)N)C(=O)N[C@@H](CCCCNC(=N)N)C(=O)NCCCCCCO)O2)c(=O)[nH]c1=O (stereo partly specified)	57%	
28%	Cc1cn([C@H]2C[C@H](OP(O)(=S)OC[C@H]3O[C@@H](n4cc(C)c(=O)[nH]c4=O)C[C@@H]3OP(O)(=S)OC[C@H]3O[C@@H](n4cnc5c(=O)[nH]c(N)nc54)[C@H](O)[C@@H]3OP(O)(=S)OC[C@H]3O[C@@H](n4cc(C)c(=O)[nH]c4=O)C[C@@H]3OP(O)(=S)OC[C@H]3O[C@@H](n4cc(C)c(=O)[nH]c4=O)C[C@@H]3OP(O)(=S)OC[C@H]3O[C@@H](n4cc(C)c(=O)[nH]c4=O)C[C@@H]3OP(O)(=S)OC[C@H]3O[C@@H](n4ccc(N)nc4=O)[C@H](O)[C@@H]3OP(O)(=S)OC[C@H]3O[C@@H](n4ccc(N)nc4=O)[C@H](O)[C@@H]3OP(O)(=S)OC[C@H]3O[C@@H](n4cc(C)c(=O)[nH]c4=O)C[C@@H]3OP(O)(=S)OC[C@H]3O[C@@H](n4cc(C)c(=O)[nH]c4=O)C[C@@H]3OP(O)(=S)OC[C@H]3O[C@@H](n4cc(C)c(=O)[nH]c4=O)C[C@@H]3OP(O)(=S)OC[C@H]3O[C@@H](n4cnc5c(=O)[nH]c(N)nc54)[C@H](O)[C@@H]3OP(O)(=S)OC[C@H]3O[C@@H](n4ccc(N)nc4=O)[C@H](O)[C@@H]3O)[C@@H](COP(O)(=S)O[C@H]3[C@@H](O)[C@H](n4ccc(N)nc4=O)O[C@@H]3COP(O)(=S)O[C@H]3C[C@H](n4cc(C)c(=O)[nH]c4=O)O[C@@H]3COP(O)(=S)O[C@H]3[C@@H](O)[C@H](n4cnc5c(=O)[nH]c(N)nc54)O[C@@H]3COP(O)(=S)O[C@H]3[C@@H](O)[C@H](n4cnc5c(=O)[nH]c(N)nc54)O[C@@H]3COP(O)(=S)O[C@H]3[C@@H](O)[C@H](n4cnc5c(N)ncnc54)O[C@@H]3COP(O)(=S)OCCCC(=O)N[C@H](CCCCNC(=N)N)C(=O)N[C@@H](CCCCNC(N)N)C(=O)N[C@H](CCCCNC(=N)N)C(=O)N[C@@H](CCCCNC(=N)N)C(=O)N[C@H](CCCCNC(=N)N)C(=O)N[C@@H](CCCCNC(=N)N)C(=O)N[C@H](CCCCNC(=N)N)C(=O)N[C@@H](CCCCNC(=N)N)C(=O)NCCCCCCO)O2)c(=O)[nH]c1=O (stereo partly specified)	66%	28%
11%	Cc1cn([C@H]2C[C@H](OP(O)(=S)OC[C@H]3O[C@@H](n4cc(C)c(=O)[nH]c4=O)C[C@@H]3OP(O)(=S)OC[C@H]3O[C@@H](n4cnc5c(=O)[nH]c(N)nc54)[C@H](O)[C@@H]3OP(O)(=S)OC[C@H]3O[C@@H](n4cc(C)c(=O)[nH]c4=O)C[C@@H]3OP(O)(=S)OC[C@H]3O[C@@H](n4cc(C)c(=O)[nH]c4=O)C[C@@H]3OP(O)(=S)OC[C@H]3O[C@@H](n4cc(C)c(=O)[nH]c4=O)C[C@@H]3OP(O)(=S)OC[C@H]3O[C@@H](n4ccc(N)nc4=O)[C@H](O)[C@@H]3OP(O)(=S)OC[C@H]3O[C@@H](n4ccc(N)nc4=O)[C@H](O)[C@@H]3OP(O)(=S)OC[C@H]3O[C@@H](n4cc(C)c(=O)[nH]c4=O)C[C@@H]3OP(O)(=S)OC[C@H]3O[C@@H](n4cc(C)c(=O)[nH]c4=O)C[C@@H]3OP(O)(=S)OC[C@H]3O[C@@H](n4cc(C)c(=O)[nH]c4=O)C[C@@H]3OP(O)(=S)OC[C@H]3O[C@@H](n4cnc5c(=O)[nH]c(N)nc54)[C@H](O)[C@@H]3OP(O)(=S)OC[C@H]3O[C@@H](n4ccc(N)nc4=O)[C@H](O)[C@@H]3O)[C@@H](COP(O)(=S)O[C@H]3[C@@H](O)[C@H](n4ccc(N)nc4=O)O[C@@H]3COP(O)(=S)O[C@H]3C[C@H](n4cc(C)c(=O)[nH]c4=O)O[C@@H]3COP(O)(=S)O[C@H]3[C@@H](O)[C@H](n4cnc5c(=O)[nH]c(N)nc54)O[C@@H]3COP(O)(=S)O[C@H]3[C@@H](O)[C@H](n4cnc5c(=O)[nH]c(N)nc54)O[C@@H]3COP(O)(=S)O[C@H]3[C@@H](O)[C@H](n4cnc5c(N)ncnc54)O[C@@H]3COP(O)(=S)OCCCC(=O)N[C@H](CCCCN)C(=O)N[C@@H](CCCCN)C(=O)N[C@H](CCCCN)C(=O)N[C@@H](CCCCN)C(=O)N[C@H](CCCCN)C(=O)N[C@@H](CCCCN)C(=O)N[C@H](CCCCN)C(=O)N[C@@H](CCCCN)C(=O)NCCCCCCO)O2)c(=O)[nH]c1=O (stereo partly specified)	65%	
